Test results from ChEMBL document CHEMBL1157911, “A prodrug approach towards the development of tricyclic-based FBPase inhibitors” (Bioorg Med Chem Lett, 2010).
Values after ≈ are worked out from the molar mass of the structure shown.

Legend:
[1] = Inhibition of fructose-1,6-bisphosphatase in monkey hepatocytes assessed as glucose production; type: cell-based; settings: Macaca mulatta, Hepatocyte
[2] = Solubility at pH 6.8; type: physicochemical; settings: buffer
Outline: (§1)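 Solubility measured in Japanese Pharmacopoeia test fluids: first fluid (JP1, pH 1.2, simulating gastric conditions) and second fluid (JP2, pH 6.8, simulating intestinal conditions).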

[3] = Solubility at pH 1.2; type: physicochemical; settings: buffer; outline: as §1
Cytochrome P450 3A4 = Cytochrome P450 3A4 (Homo sapiens, UniProt P08684); experiment: Inhibition of CYP3A4; type: ADME
Chain of Cytochrome P450 3A4 (P08684 whole entry): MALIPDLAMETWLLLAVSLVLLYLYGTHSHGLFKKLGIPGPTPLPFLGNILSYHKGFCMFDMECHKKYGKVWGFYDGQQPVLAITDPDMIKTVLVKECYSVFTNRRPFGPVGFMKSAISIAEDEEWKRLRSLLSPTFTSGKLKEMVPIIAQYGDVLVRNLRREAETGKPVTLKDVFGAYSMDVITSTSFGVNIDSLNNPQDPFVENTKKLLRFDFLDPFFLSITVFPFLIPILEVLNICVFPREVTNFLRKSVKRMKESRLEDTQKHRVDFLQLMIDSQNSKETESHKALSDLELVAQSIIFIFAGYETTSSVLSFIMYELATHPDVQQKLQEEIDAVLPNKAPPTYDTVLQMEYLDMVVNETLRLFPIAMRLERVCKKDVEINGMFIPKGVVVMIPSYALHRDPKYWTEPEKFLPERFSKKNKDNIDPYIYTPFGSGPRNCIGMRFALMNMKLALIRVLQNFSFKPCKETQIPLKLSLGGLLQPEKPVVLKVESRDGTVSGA

Row | solubility [2] | solubility [3] | IC50 (Cytochrome P450 3A4) | SMILES | IC50 [1]
1 | < 0.5 µg/mL | 19 µg/mL (≈ 41.1 µM) | 0.42 µM | Cc1cc(OC[P@@]2(=O)OCC[C@@H](c3cccc(Cl)c3)O2)c2c(c1C)Cc1scnc1-2 | 15 µM
2 | 84 µg/mL (≈ 190 µM) | 88 µg/mL (≈ 199 µM) | 15 µM | Cc1cc(OC[P@@]2(=O)OCC[C@@H](c3cccnc3C)O2)c2c(c1C)Cc1scnc1-2 | 4 µM
3 | 66 µg/mL (≈ 130 µM) | 27 µg/mL (≈ 53 µM) | 0.58 µM | CCOC(=O)[C@H](C)NP(=O)(COc1cc(C)c(C)c2c1-c1ncsc1C2)N[C@@H](C)C(=O)OCC | 6.8 µM
4 | < 0.5 µg/mL | < 0.5 µg/mL | 2.7 µM | Cc1cc(OC[P@]2(=O)OCC[C@@H](c3cccc(Cl)c3)O2)c2c(c1C)Cc1scnc1-2 | > 100 µM
5 | 51 µg/mL (≈ 119 µM) | 88 µg/mL (≈ 205 µM) |  | Cc1cc(OC[P@@]2(=O)OCC[C@@H](c3ccncc3)O2)c2c(c1C)Cc1scnc1-2 (racemic) | 41 µM
6 | 83 µg/mL (≈ 188 µM) | 87 µg/mL (≈ 197 µM) | 5.8 µM | Cc1cc(OC[P@]2(=O)OCC[C@H](c3cccnc3C)O2)c2c(c1C)Cc1scnc1-2 (racemic) | 11 µM
7 | 81 µg/mL (≈ 183 µM) | > 100 µg/mL | 5.2 µM | Cc1ccncc1[C@@H]1CCO[P@](=O)(COc2cc(C)c(C)c3c2-c2ncsc2C3)O1 (racemic) | > 100 µM
8 | < 0.5 µg/mL | 4.4 µg/mL (≈ 9.53 µM) | 0.65 µM | Cc1cc(OC[P@@]2(=O)OCC[C@@H](c3ccc(Cl)cc3)O2)c2c(c1C)Cc1scnc1-2 (racemic) | 66 µM
9 | < 0.5 µg/mL | < 0.5 µg/mL | 0.73 µM | Cc1cc(OC[P@]2(=O)OCC[C@@H](c3ccc(Cl)cc3)O2)c2c(c1C)Cc1scnc1-2 (racemic) | > 100 µM
10 | 84 µg/mL (≈ 196 µM) | 86 µg/mL (≈ 201 µM) | 2.9 µM | Cc1cc(OC[P@@]2(=O)OCC[C@@H](c3cccnc3)O2)c2c(c1C)Cc1scnc1-2 (racemic) | 8.8 µM
11 | 0.8 µg/mL (≈ 1.75 µM) | 17 µg/mL (≈ 37.2 µM) | 0.27 µM | COc1cccc([C@@H]2CCO[P@](=O)(COc3cc(C)c(C)c4c3-c3ncsc3C4)O2)c1 (racemic) | > 100 µM
12 | < 0.5 µg/mL | < 0.5 µg/mL | 0.3 µM | COc1cccc([C@@H]2CCO[P@@](=O)(COc3cc(C)c(C)c4c3-c3ncsc3C4)O2)c1 (racemic) | > 100 µM
13 | 73 µg/mL (≈ 170 µM) | 86 µg/mL (≈ 201 µM) | 8.4 µM | Cc1cc(OC[P@@]2(=O)OCC[C@@H](c3ccccn3)O2)c2c(c1C)Cc1scnc1-2 (racemic) | 22 µM
